Results as given in ChEMBL document CHEMBL2380254, “Optimization of tocotrienols as antiproliferative and antimigratory leads” (Eur J Med Chem, 2013).

Assays:
MDA-MB-231 = experiment: Growth inhibition of human MDA-MB-231 cells after 48 hrs by sulforhodamine B assay; type: functional; conditions: MDA-MB-231, 48 h
Procedure, shortened: (§1)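 NCI-60 panel cells grown in RPMI 1640 with 5% FBS and 2 mM L-glutamine, seeded at 5000–40,000 cells/well and preincubated 24 h. Five 10-fold dilutions (0.001–100 µM) from DMSO stocks were added for 48 h at 37 °C. Adherent cells were fixed with cold TCA (10% final) for 60 min at 4 °C, stained with 0.4% SRB, and read at 515 nm. GI50 was set where 100×(T−T0)/(C−T0)=50.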

SR = experiment: Growth inhibition of human SR cells after 48 hrs by sulforhodamine B assay; type: functional
Procedure, shortened: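 Suspension leukemia line in RPMI 1640 with 5% FBS and 2 mM L-glutamine, NCI-60 five-dose format ([…]), 48 h at 37 °C. Settled cells were fixed with 80% TCA (final 16%), stained with SRB and read at 515 nm. GI50 is where 100×(T−T0)/(C−T0)=50, with T0 measured at dosing.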

SF-539 = experiment: Growth inhibition of human SF539 cells assessed as cell growth at 10 uM after 48 hrs by sulforhodamine B assay; type: functional; conditions: SF-539, 48 h, read-out: Activity
Procedure, shortened: (§2)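 Single-dose NCI-60 screen: adherent cells in RPMI 1640 with 5% FBS were exposed to 10 µM for 48 h at 37 °C after a 24 h preincubation. They were fixed in situ with cold TCA (10% final), stained with 0.4% SRB in 1% acetic acid, solubilized in 10 mM Tris base, and read at 515 nm. Percent growth was taken relative to time-zero and control plates.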

HOP-62 [1] = experiment: Growth inhibition of human HOP62 cells after 48 hrs by sulforhodamine B assay; type: functional; conditions: HOP-62, 48 h
Procedure, shortened: (§3)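 NCI-60 screen: cells in RPMI 1640 with 5% FBS and 2 mM glutamine, 5000–40,000 cells/well, preincubated 24 h. Five concentrations (10-fold dilutions; 100 to 0.001 µM) applied for 48 h at 37 °C. TCA fixation, SRB stain, absorbance at 515 nm. Time-zero plates included; GI50 where 100×(T−T0)/(C−T0)=50.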

NCI-H226 [2] = experiment: Growth inhibition of human NCI-H226 cells assessed as cell growth at 10 uM after 48 hrs by sulforhodamine B assay; type: functional; conditions: NCI-H226, 48 h, read-out: Activity; procedure, shortened: as §2
KM12 = experiment: Growth inhibition of human KM12 cells assessed as cell growth at 10 uM after 48 hrs by sulforhodamine B assay; type: functional; conditions: KM12, 48 h, read-out: Activity
Procedure, shortened: (§4)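 NCI-60 single-dose screen at 10 µM: cells in RPMI 1640 with 5% FBS, preincubated 24 h, then exposed 48 h at 37 °C. TCA fixation (16% final for suspension cells), SRB staining, absorbance 515 nm. Percent growth relative to time-zero and untreated control plates; negative values indicate cell kill.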

NCI-H226 [3] = experiment: Growth inhibition of human NCI-H226 cells after 48 hrs by sulforhodamine B assay; type: functional; conditions: NCI-H226, 48 h; procedure, shortened: as §1
HL-60(TB) = experiment: Growth inhibition of human HL-60(TB) cells assessed as cell growth at 10 uM after 48 hrs by sulforhodamine B assay; type: functional; conditions: HL-60, 48 h, read-out: Activity
Procedure, shortened: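 NCI-60 single-dose screen run at 10 µM on HL-60(TB) suspension cells in RPMI 1640 with 5% FBS and 2 mM L-glutamine. Cells were preincubated for 24 h, with a time-zero plate fixed then. Exposure lasted 48 h at 37 °C. Settled cells were fixed with TCA (16% final), stained with SRB and read at 515 nm. Percent growth is relative to control and T0.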

CAKI-1 = experiment: Growth inhibition of human CAKI-1 cells after 48 hrs by sulforhodamine B assay; type: functional; conditions: CAKI-1, 48 h; procedure, shortened: as §3
UACC-257 = experiment: Growth inhibition of human UACC257 cells after 48 hrs by sulforhodamine B assay; type: functional; conditions: UACC-257, 48 h
Procedure, shortened: (§5)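 NCI-60 five-dose screen. Cells were grown in RPMI 1640 with 5% FBS and 2 mM L-glutamine, plated at 5000–40,000 cells/well and incubated 24 h before dosing, with T0 plates TCA-fixed. DMSO stocks were diluted to doses of […] and exposed 48 h at 37 °C, 5% CO2. Cells were fixed with cold TCA (final 10%, 60 min, 4 °C), stained with 0.4% SRB in 1% acetic acid for 10 min, solubilized in 10 mM trizma base and read at 515 nm. GI50 is where 100×(T−T0)/(C−T0)=50.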

TK-10 = experiment: Growth inhibition of human TK10 cells assessed as cell growth at 10 uM after 48 hrs by sulforhodamine B assay; type: functional; conditions: TK-10, 48 h, read-out: Activity
Procedure, shortened: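 Single-dose NCI-60 test at 10 µM. Cells were grown in RPMI 1640 with 5% FBS and 2 mM L-glutamine, preincubated 24 h, with T0 plates TCA-fixed. Exposure was 48 h at 37 °C, 5% CO2. Cells were fixed with cold TCA (final 10%, 4 °C, 60 min), stained with SRB and read at 515 nm. Percent growth was taken relative to T0 and untreated control; negative values denote cell kill.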

MCF7 = experiment: Antiproliferative activity against human MCF7 cells by MTT assay; type: functional, cell-based
Procedure, shortened: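 Cells plated at 8 × 10^3/well (MDA-MB-231) or 10^4/well (MCF7) in 96-well plates. Compounds fed in media with 5% FBS (MDA-MB-231) or 1% FBS (MCF7). MTT read-out of viable cells.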

HOP-62 [4] = experiment: Growth inhibition of human HOP62 cells assessed as cell growth at 10 uM after 48 hrs by sulforhodamine B assay; type: functional; conditions: HOP-62, 48 h, read-out: Activity; procedure, shortened: as §4
SN12C = experiment: Growth inhibition of human SN12C cells after 48 hrs by sulforhodamine B assay; type: functional; procedure, shortened: as §5
NCI-H522 = experiment: Growth inhibition of human NCI-H522 cells after 48 hrs by sulforhodamine B assay; type: functional; conditions: NCI-H522, 48 h; procedure, shortened: as §1
RXF 393 = experiment: Growth inhibition of human RXF393 cells after 48 hrs by sulforhodamine B assay; type: functional; conditions: RXF 393, 48 h; procedure, shortened: as §1
LOX IMVI = experiment: Growth inhibition of human LOXIMVI cells after 48 hrs by sulforhodamine B assay; type: functional; procedure, shortened: as §3
Malme-3M = experiment: Growth inhibition of human MALME-3M cells after 48 hrs by sulforhodamine B assay; type: functional; procedure, shortened: as §1
M14 = experiment: Growth inhibition of human M14 cells assessed as cell growth at 10 uM after 48 hrs by sulforhodamine B assay; type: functional; conditions: M14, 48 h, read-out: Activity; procedure, shortened: as §4
UO-31 = experiment: Growth inhibition of human UO31 cells after 48 hrs by sulforhodamine B assay; type: functional; conditions: UO-31, 48 h; procedure, shortened: as §5
HOP-92 = experiment: Growth inhibition of human HOP92 cells assessed as cell growth at 10 uM after 48 hrs by sulforhodamine B assay; type: functional; conditions: HOP-92, 48 h, read-out: Activity; procedure, shortened: as §4

Compound | GI50 (MDA-MB-231) [µM] | GI50 (SR) [µM] | growth at 10 µM (SF-539) [%] | GI50 (HOP-62 [1]) [µM] | growth at 10 µM (NCI-H226 [2]) [%] | growth at 10 µM (KM12) [%] | GI50 (NCI-H226 [3]) [µM] | growth at 10 µM (HL-60(TB)) [%] | GI50 (CAKI-1) [µM] | GI50 (UACC-257) [µM] | growth at 10 µM (TK-10) [%] | IC50 (MCF7) [µM] | growth at 10 µM (HOP-62 [4]) [%] | GI50 (SN12C) [µM] | GI50 (NCI-H522) [µM] | GI50 (RXF 393) [µM] | GI50 (LOX IMVI) [µM] | GI50 (Malme-3M) [µM] | growth at 10 µM (M14) [%] | growth at 10 µM (HOP-92) [%] | other results
CC(C)=CCC/C(C)=C/CC/C(C)=C/CC[C@]1(C)CCc2c3c(c(C)c(C)c2O1)OCN(CCCCCCO)C3 | 2.75 | 2.7 | 66.1 | 2.7 | 97.3 | 7.87 | 2.81 | 65.9 | 2.82 | 3.45 | 97.9 | > 20 | -23.3 | 2.5 | 3.45 | 2.3 | 2.83 | 2.78 | 26 |  | GI50 (UO-31): 2.27 µM
CC(C)=CCC/C(C)=C/CC/C(C)=C/CC[C@]1(C)CCc2c3c(c(C)c(C)c2O1)OCN(CCCCCCCCCCO)C3 |  |  | 97.6 |  | 92.6 | 89.1 |  | 88 |  |  | 99.4 | 19.4 | 90 |  |  |  |  |  | 101 | 93.7 | 
COc1ccc(CCN2COc3c(C)c(C)c4c(c3C2)CC[C@@](C)(CC/C=C(\C)CC/C=C(\C)CCC=C(C)C)O4)cc1OC |  |  | 103 |  | 97 | 96.4 |  | 79.4 |  |  | 105 | > 20 | 85.7 |  |  |  |  |  | 101 | 106 | 
CC(C)=CCC/C(C)=C/CC/C(C)=C/CC[C@]1(C)CCc2cc(O)c(C)c(C)c2O1 [GAMMA-TOCOTRIENOL] |  |  | 101 |  | 90.8 | 107 |  | 86.5 |  |  | 122 | 7.1 | 108 |  |  |  |  |  | 109 | 92 | 
CC(C)=CCC/C(C)=C/CC/C(C)=C/CC[C@]1(C)CCc2c3c(c(C)c(C)c2O1)OCN(CCCCCCCCO)C3 | 2.89 | 2.65 | 72.6 | 2.81 | 91.6 | 15.7 | 2.79 | 31 | 4.38 | 2.96 | 93.5 | > 20 | 63.2 | 2.55 | 2.91 | 2.45 | 3.29 | 3.14 | -24 |  | GI50 (UO-31): 2.37 µM
CC(C)=CCC/C(C)=C/CC/C(C)=C/CC[C@]1(C)CCc2c3c(cc(C)c2O1)OCN(CCCCO)C3 | 17.9 | 7.26 | 27.4 | 16.2 | 99.3 | -89.5 | 15.3 | -2.37 | 15.2 | 11.4 | 88.4 | 16.3 | -84.5 | 16.3 | 21.9 | 4.68 | 11.3 | 22.4 | -45.8 |  | GI50 (UO-31): 12.2 µM
CC(C)=CCC/C(C)=C/CC/C(C)=C/CC[C@]1(C)CCc2c(CNCCc3ccc(O)cc3)c(O)c(C)c(C)c2O1 |  |  | 113 |  | 105 | 89.6 |  | 84 |  |  | 113 |  | 105 |  |  |  |  |  | 102 | 94.6 | 
CC(C)=CCC/C(C)=C/CC/C(C)=C/CC[C@]1(C)CCc2c3c(c(C)c(C)c2O1)OCN(CCc1ccc(O)cc1)C3 |  |  | 104 |  | 111 | 65.6 |  | 72.3 |  |  | 106 | 10.6 | 112 |  |  |  |  |  | 97.6 | 87.9 | 
CC(C)=CCC/C(C)=C/CC/C(C)=C/CC[C@]1(C)CCc2c3c(cc(C)c2O1)OCN(CCCCCCCCCCCCO)C3 |  |  | 102 |  | 80.6 | 61.1 |  | 27.6 |  |  | 58.4 | > 20 | 86.9 |  |  |  |  |  | 90.9 |  | 
CC(C)=CCC/C(C)=C/CC/C(C)=C/CC[C@]1(C)CCc2c3c(cc(C)c2O1)OCN(CCCCCCO)C3 | 0.782 | 0.67 | 28.3 | 0.877 | 92.5 | -79.1 | 5.27 | -24.5 | 3.79 | 0.62 | 88.4 | > 20 | -94.5 | 2.06 | 4.37 | 0.546 | 0.636 | 6.25 | -90.8 |  | GI50 (UO-31): 1.52 µM
CC(C)=CCC/C(C)=C/CC/C(C)=C/CC[C@]1(C)CCc2c3c(cc(C)c2O1)OCN(CCCCCCCCCCO)C3 |  |  | 98.3 |  | 89.8 | 87.2 |  | 62.7 |  |  | 101 | 4.6 | 107 |  |  |  |  |  | 94.9 |  | 
COc1ccc(CCNCc2c(O)c(C)c(C)c3c2CC[C@@](C)(CC/C=C(\C)CC/C=C(\C)CCC=C(C)C)O3)cc1OC |  |  | 97 |  | 106 | 60.1 |  | 77.7 |  |  | 106 |  | 115 |  |  |  |  |  | 90.4 | 104 | 
CC(C)=CCC/C(C)=C/CC/C(C)=C/CC[C@]1(C)CCc2c3c(c(C)c(C)c2O1)OCN(CCCCCCCCCCCCO)C3 |  |  | 111 |  | 93.3 | 90.4 |  | 95 |  |  | 108 | > 20 | 104 |  |  |  |  |  | 113 | 107 | 
